Format in all cases: functional, cell-based
For experiment [1], the system named is Neutrophil. Put plainly: (§1) Antiinflammatory activity in human neutrophils assessed as inhibition of fMLP/CB-induced superoxide anion generation after 5 mins by spectrophotometry. In short, it runs like this:
(§2)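 Cells with 0.5 mg/mL ferricytochrome c and 1 mM Ca2+ equilibrated 37 °C for 2 min, compound added 5 min, then cytochalasin B (1 μg/mL) 3 min before FMLP (100 nM) activation for 10 min. SOD-inhibitable ferricytochrome c reduction monitored continuously at 550 nm under stirring; IC50 from 50% inhibition; n = 3.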

Experiment [2] relates to Neutrophil. Put plainly: (§3) Antiinflammatory activity in human neutrophils assessed as inhibition of fMLP/CB-induced elastase release after 5 mins by spectrophotometry. An outline of the steps: (§4)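 Neutrophils equilibrated with MeOSuc-Ala-Ala-Pro-Val-p-nitroanilide (100 μM) at 37 °C for 2 min, then exposed to compound 5 min. Activated with CB (0.5 μg/mL) plus FMLP (100 nM). Elastase release (azurophilic degranulation) followed as absorbance change at 405 nm; IC50 = concentration giving 50% inhibition; n = 3.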

Experiment [3] relates to HepG2. Description: Cytotoxicity against human HepG2 cells after 72 hrs by MTT assay. The settings on record: for IC50: HepG2, 72 h. In short, it runs like this:
(§5)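 Hep G2 and MDA-MB-231 plated at 1 × 10^4 cells per well in triplicate with various compound concentrations. At 72 h medium removed, MTT (0.5 mg/mL) added for 1 h at 37 °C, crystals solubilized in DMSO, absorbance at 550 nm. Doxorubicin control; IC50 as mean of triplicates.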
A general note: Tetrazolium assays rely on reduction of a dye to a coloured formazan, in cell work by metabolically active cells.

For experiment [4], the system named is MDA-MB-231. Put plainly: Cytotoxicity against human MDA-MB-231 cells after 72 hrs by MTT assay. The settings on record: for IC50: MDA-MB-231, 72 h. An outline of the steps:
as §5

Experiment [5] has as its system A549. Put plainly: Cytotoxicity against human A549 cells after 72 hrs by MTT assay. To be noted: for IC50: A549, 72 h. In short, it runs like this:
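A549 seeded at 5 × 10^3 cells per well in triplicate, exposed to various compound concentrations. After 72 h medium replaced by MTT (0.5 mg/mL), 1 h at 37 °C; formazan dissolved in DMSO, absorbance read at 550 nm. Doxorubicin control; IC50 as mean of triplicates.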

Experiment [6] can be described thus: as §1. To be noted: Neutrophil. An outline of the steps: as §2
A short description of experiment [7]: as §3. The settings on record: Neutrophil. An outline of the steps: as §4

Active and inactive are the calls of the source. The rule behind the calls is not given here. Some results are limits rather than exact numbers.

What is called IC50 is the midpoint of a concentration-inhibition curve.

Regarding `O=C1C=CC[C@@H]([C@H](O)[C@@H](O)c2ccccc2)O1`, the inhibition entry in experiment [1] and in experiment [2] was “inactive” throughout. For the same molecule, in experiment [3], the IC50 was more than 10 µM.

Turning to `O=C1C[C@H]2C[C@H](O1)[C@H](O)[C@@H](c1ccccc1)O2`, the inhibition entry in experiment [1] and in experiment [2] was “inactive” each time. The result in experiment [3], in experiment [4] and in experiment [5] was inactive.

For `CNC(=O)c1cc(Oc2ccc(NC(=O)Nc3ccc(Cl)c(C(F)(F)F)c3)cc2)ccn1` [SORAFENIB], the figures for the concentration for half-maximal inhibition (IC50) in experiment [6] and in experiment [7] were 6.3 µM and 1.9 µM, respectively.

For `CO[C@H](c1ccccc1)[C@@H](O)[C@@H]1CC=CC(=O)O1`, the inhibition result in experiment [1] and in experiment [2] was “inactive” in each case. Also, the IC50 in experiment [3], in experiment [4] and in experiment [5] was more than 10 µM in each case.

Take `CO[C@@H](c1ccccc1)[C@H](O)[C@@H]1CC=CC(=O)O1`: the inhibition entry in experiment [1] and in experiment [2] was “inactive” throughout. Besides, the IC50 in experiment [3], in experiment [4] and in experiment [5] was more than 10 µM each time.

In the case of `O=C1C=CC[C@@H]([C@@H]2O[C@H]2c2ccccc2)O1`, the concentration for half-maximal inhibition (IC50) is 21.2 µM in experiment [6]; 19.8 µM in experiment [7]; more than 10 µM in experiment [3]; more than 10 µM in experiment [4]; more than 10 µM in experiment [5].

`COc1cccc2c1C(=O)c1c(O)c3c(c(O)c1C2=O)C[C@@](O)(C(=O)CO)C[C@@H]3O[C@H]1C[C@H](N)[C@H](O)[C@H](C)O1` [DOXORUBICIN]: the IC50 turned out to be 0.88 µM in experiment [4] and 0.87 µM in experiment [5].

Take `O=C1C=CC[C@@H]([C@H](O)[C@H](Cl)c2ccccc2)O1`: the IC50 in experiment [6] was 30 µM; in experiment [3], more than 10 µM; in experiment [4], more than 10 µM; in experiment [5], more than 10 µM.

For `O=C1C=CC(O)[C@H](/C=C/c2ccccc2)O1` (stereo partly specified), the IC50 in experiment [6] is 8.1 µM; in experiment [7], 14.6 µM; in experiment [3], more than 10 µM; in experiment [4] it was more than 10 µM; in experiment [5], 7.9 µM.

As for `O=c1cccc(/C=C/c2ccccc2)o1`, the IC50 in experiment [6] is 11.6 µM; in experiment [7] it was 6.8 µM; in experiment [3], more than 10 µM; in experiment [4], more than 10 µM; in experiment [5], more than 10 µM.

As to `O=C1C=CC[C@@H]([C@@H](O)[C@@H](O)c2ccccc2)O1`, the inhibition result in experiment [1] and in experiment [2] was “inactive” in each case. The IC50 in experiment [3], in experiment [4] and in experiment [5] was more than 10 µM throughout.

Consider `O=C1C=CC[C@@H](/C=C/c2ccccc2)O1`, for which the IC50 is 8.3 µM in experiment [6]; 15.4 µM in experiment [7]; more than 10 µM in experiment [3]; more than 10 µM in experiment [4]; more than 10 µM in experiment [5].

Source of the values: ChEMBL document CHEMBL3352645, “Bioactive 6S-styryllactone constituents of Polyalthia parviflora” (J Nat Prod, 2014).
